Results published in ChEMBL document CHEMBL1138555, “N-acylated and N,N'-diacylated imidazolidine-2-thione derivatives and N,N'-diacylated tetrahydropyrimidine-2(1H)-thione analogues: synthesis and antiproliferative activity” (Eur J Med Chem, 2009).

Assays:
MT4 = assay: Antiproliferative activity against human MT4 cells assessed as reduction of growth by MTT assay; assay type: functional, cell-based
Outline: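 MT-4 lymphoblastoid T cells (ATCC) in RPMI 1640 with 10% FCS, penicillin/streptomycin, checked for mycoplasma. 1 × 10⁴ mock-infected cells per well with serial dilutions from a 100 mM DMSO stock. Incubated 4 days at 37 °C, viable cells counted by MTT. IC50 versus untreated controls by linear regression. Mean of three separate experiments.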

MOLT-4 = assay: Growth inhibition of human MOLT4 cells after 48 hrs by sulforhodamine B assay; assay type: functional; conditions: MOLT-4, 48 h
Outline: (§1)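 NCI screen panel. Five 10-fold concentrations from 10^-4 to 10^-8 M. Exposure for the last 48 h of a 72 h incubation. Growth estimated by sulforhodamine B protein assay. GI50 is the concentration giving 50% growth inhibition. Where that level was not reached or was exceeded, the value is given as above or below the highest or lowest concentration tested.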

RXF 393 = assay: Growth inhibition of human RXF393 cells after 48 hrs by sulforhodamine B assay; assay type: functional; conditions: RXF 393, 48 h; outline: as §1
NCI-H460 = assay: Growth inhibition of human NCI-H460 cells after 48 hrs by sulforhodamine B assay; assay type: functional; conditions: NCI-H460, 48 h; outline: as §1
HOP-92 = assay: Growth inhibition of human HOP92 cells after 48 hrs by sulforhodamine B assay; assay type: functional; conditions: HOP-92, 48 h; outline: as §1
PC-3 = assay: Growth inhibition of human PC3 cells after 48 hrs by sulforhodamine B assay; assay type: functional; conditions: PC-3, 48 h; outline: as §1
SF-268 = assay: Growth inhibition of human SF268 cells after 48 hrs by sulforhodamine B assay; assay type: functional; conditions: SF-268, 48 h; outline: as §1
HT-29 = assay: Growth inhibition of human HT-29 cells after 48 hrs by sulforhodamine B assay; assay type: functional; conditions: HT-29, 48 h; outline: as §1
ACHN = assay: Growth inhibition of human ACHN cells after 48 hrs by sulforhodamine B assay; assay type: functional; outline: as §1
SK-MEL-28 = assay: Growth inhibition of human SK-MEL-28 cells after 48 hrs by sulforhodamine B assay; assay type: functional; conditions: SK-MEL-28, 48 h; outline: as §1
A549 = assay: Growth inhibition of human A549 cells after 48 hrs by sulforhodamine B assay; assay type: functional; conditions: A549, 48 h; outline: as §1
HL-60(TB) = assay: Growth inhibition of human HL-60(TB) cells after 48 hrs by sulforhodamine B assay; assay type: functional; conditions: HL-60, 48 h
Outline: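 NCI 60-cell-line screen protocol: cells exposed to compound at five 10-fold dilutions from 10^-4 to 10^-8 M for the last 48 h of a 72 h incubation. Sulforhodamine B protein assay estimated viability/growth. GI50 (50% growth inhibition) derived; where not reached or exceeded, reported as greater or less than the highest or lowest concentration tested.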

OVCAR-3 = assay: Growth inhibition of human OVCAR-3 cells after 48 hrs by sulforhodamine B assay; assay type: functional; conditions: OVCAR-3, 48 h; outline: as §1
U-251 = assay: Growth inhibition of human U251 cells after 48 hrs by sulforhodamine B assay; assay type: functional; conditions: U-251, 48 h
Outline: (§2)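 NCI in vitro panel screen. Compounds tested at five 10-fold dilutions, 10^-4 to 10^-8 M. Cells in 96-well plates were exposed for the last 48 h of a 72 h incubation. Viability/growth was read by sulforhodamine B protein assay. GI50 is the concentration giving 50% growth inhibition. Values beyond the tested range are reported as greater or less than the maximum or minimum concentration.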

NCI-H322M = assay: Growth inhibition of human NCI-H322M cells after 48 hrs by sulforhodamine B assay; assay type: functional; outline: as §1
MDA-MB-435 = assay: Growth inhibition of human MDA-MB-435 cells after 48 hrs by sulforhodamine B assay; assay type: functional; conditions: MDA-MB-435, 48 h; outline: as §1
SN12C = assay: Growth inhibition of human SN12C cells after 48 hrs by sulforhodamine B assay; assay type: functional; outline: as §2
LOX IMVI = assay: Growth inhibition of human LOXIMVI cells after 48 hrs by sulforhodamine B assay; assay type: functional; outline: as §1
HCT-15 = assay: Growth inhibition of human HCT15 cells after 48 hrs by sulforhodamine B assay; assay type: functional; conditions: HCT-15, 48 h; outline: as §1
K562 = assay: Growth inhibition of human K562 cells after 48 hrs by sulforhodamine B assay; assay type: functional; conditions: K562, 48 h; outline: as §1
KM12 = assay: Growth inhibition of human KM12 cells after 48 hrs by sulforhodamine B assay; assay type: functional; conditions: KM12, 48 h; outline: as §1
OVCAR-8 = assay: Growth inhibition of human OVCAR8 cells after 48 hrs by sulforhodamine B assay; assay type: functional; conditions: OVCAR-8, 48 h; outline: as §1
SNB-75 = assay: Growth inhibition of human SNB75 cells after 48 hrs by sulforhodamine B assay; assay type: functional; conditions: SNB-75, 48 h; outline: as §2
NCI-H23 = assay: Growth inhibition of human NCI-H23 cells after 48 hrs by sulforhodamine B assay; assay type: functional; conditions: NCI-H23, 48 h; outline: as §1
COLO 205 = assay: Growth inhibition of human COLO205 cells after 48 hrs by sulforhodamine B assay; assay type: functional; conditions: COLO 205, 48 h; outline: as §1
UACC-62 = assay: Growth inhibition of human UACC62 cells after 48 hrs by sulforhodamine B assay; assay type: functional; conditions: UACC-62, 48 h; outline: as §2
MDA-MB-231 = assay: Growth inhibition of human MDA-MB-231 cells after 48 hrs by sulforhodamine B assay; assay type: functional; conditions: MDA-MB-231, 48 h; outline: as §1
NCI/ADR-RES = assay: Growth inhibition of human NCI/ADR-RES cells after 48 hrs by sulforhodamine B assay; assay type: functional; outline: as §1
EKVX = assay: Growth inhibition of human EKVX cells after 48 hrs by sulforhodamine B assay; assay type: functional; outline: as §1
HOP-62 = assay: Growth inhibition of human HOP62 cells after 48 hrs by sulforhodamine B assay; assay type: functional; conditions: HOP-62, 48 h; outline: as §1
[1] = Growth inhibition of human […] cells after 48 hrs by sulforhodamine B assay; assay type: functional; outline: as §1
TK-10 = assay: Growth inhibition of human TK10 cells after 48 hrs by sulforhodamine B assay; assay type: functional; conditions: TK-10, 48 h; outline: as §2
T47D = assay: Growth inhibition of human T47D cells after 48 hrs by sulforhodamine B assay; assay type: functional; outline: as §2
UO-31 = assay: Growth inhibition of human UO31 cells after 48 hrs by sulforhodamine B assay; assay type: functional; conditions: UO-31, 48 h; outline: as §2
SK-MEL-2 = assay: Growth inhibition of human SK-MEL-2 cells after 48 hrs by sulforhodamine B assay; assay type: functional; conditions: SK-MEL-2, 48 h; outline: as §1
SF-295 = assay: Growth inhibition of human SF295 cells after 48 hrs by sulforhodamine B assay; assay type: functional; conditions: SF-295, 48 h; outline: as §1
SNB-19 = assay: Growth inhibition of human SNB19 cells after 48 hrs by sulforhodamine B assay; assay type: functional; conditions: SNB-19, 48 h; outline: as §2
CAKI-1 = assay: Growth inhibition of human Caki1 cells after 48 hrs by sulforhodamine B assay; assay type: functional; conditions: CAKI-1, 48 h; outline: as §1
SW-620 = assay: Growth inhibition of human SW620 cells after 48 hrs by sulforhodamine B assay; assay type: functional; conditions: SW-620, 48 h; outline: as §2
SK-MEL-5 = assay: Growth inhibition of human SK-MEL-5 cells after 48 hrs by sulforhodamine B assay; assay type: functional; conditions: SK-MEL-5, 48 h; outline: as §1
IGROV-1 = assay: Growth inhibition of human IGROV1 cells after 48 hrs by sulforhodamine B assay; assay type: functional; conditions: IGROV-1, 48 h; outline: as §1
SK-OV-3 = assay: Growth inhibition of human SKOV3 cells after 48 hrs by sulforhodamine B assay; assay type: functional; conditions: SK-OV-3, 48 h; outline: as §1
Malme-3M = assay: Growth inhibition of human MALME-3M cells after 48 hrs by sulforhodamine B assay; assay type: functional; outline: as §1
BT-549 = assay: Growth inhibition of human BT549 cells after 48 hrs by sulforhodamine B assay; assay type: functional; conditions: BT-549, 48 h; outline: as §1
M14 = assay: Growth inhibition of human M14 cells after 48 hrs by sulforhodamine B assay; assay type: functional; conditions: M14, 48 h; outline: as §1
OVCAR-4 = assay: Growth inhibition of human OVCAR4 cells after 48 hrs by sulforhodamine B assay; assay type: functional; conditions: OVCAR-4, 48 h; outline: as §1
UACC-257 = assay: Growth inhibition of human UACC257 cells after 48 hrs by sulforhodamine B assay; assay type: functional; conditions: UACC-257, 48 h; outline: as §2
786-0 = assay: Growth inhibition of human 786-0 cells after 48 hrs by sulforhodamine B assay; assay type: functional; conditions: 786-0, 48 h; outline: as §1
HCT-116 = assay: Growth inhibition of human HCT116 cells after 48 hrs by sulforhodamine B assay; assay type: functional; conditions: HCT-116, 48 h; outline: as §1

CC(=O)N1CCN(C=O)C1=S
IC50 (MT4): > 100 µM

O=C(c1ccc(Cl)cc1Cl)N1CCCN(C(=O)c2ccc(Cl)cc2Cl)C1=S
IC50 (MT4): > 100 µM

CC(C)(C)c1ccc(C(=O)N2CCN(C(=O)c3ccc(C(C)(C)C)cc3)C2=S)cc1
IC50 (MT4): > 100 µM

O=C(c1ccc(Cl)c(Cl)c1)N1CCCN(C(=O)c2ccc(Cl)c(Cl)c2)C1=S
IC50 (MT4): 72 µM

O=C(c1ccco1)N1CCCN(C(=O)c2ccco2)C1=S
IC50 (MT4): 36 µM

O=C(c1ccc(Cl)cc1)N1CCN(C(=O)c2ccc(Cl)cc2)C1=S
IC50 (MT4): 9.9 µM

O=C(c1ccc(Cl)c([N+](=O)[O-])c1)N1CCN(C(=O)c2ccc(Cl)c([N+](=O)[O-])c2)C1=S
IC50 (MT4): 11 µM

N#CC(C#N)=CN1CCN(C(=O)c2ccco2)C1=O
IC50 (MT4): > 100 µM

O=C(c1ccccc1Cl)N1CCN(C(=O)c2ccccc2Cl)C1=S
IC50 (MT4): 54 µM

O=C(c1cccc(Cl)c1)N1CCN(C(=O)c2cccc(Cl)c2)C1=S
IC50 (MT4): 35 µM

O=CN1CCN(C(=O)c2ccccc2)C1=S
IC50 (MT4): 12 µM

CC(=O)/C(=C/N1CCN(C(=O)c2ccco2)C1=O)C(=O)c1ccccc1
IC50 (MT4): > 100 µM

Cc1ccc(C(=O)N2CCN(C(=O)c3ccc(C)cc3)C2=S)cc1
IC50 (MT4): 35 µM

O=C(c1ccccc1)N1CCCN(C(=O)c2ccccc2)C1=S
IC50 (MT4): > 100 µM

COC(=O)/C(=C\N1CCN(C(=O)c2ccco2)C1=S)C(C)=O
GI50 (MOLT-4): 20.8 µM | GI50 (RXF 393): 4.4 µM | GI50 (NCI-H460): 2.3 µM | GI50 (HOP-92): 20.8 µM | GI50 (PC-3): 18.1 µM | GI50 (SF-268): 5.8 µM | GI50 (HT-29): 15.8 µM | GI50 (ACHN): 4.1 µM | GI50 (SK-MEL-28): 9.1 µM | GI50 (A549): 19.3 µM | GI50 (HL-60(TB)): 7.5 µM | GI50 (OVCAR-3): 2.7 µM | GI50 (U-251): 5.5 µM | GI50 (NCI-H322M): 12.4 µM | GI50 (MDA-MB-435): 4.5 µM | GI50 (SN12C): 5.9 µM | GI50 (LOX IMVI): 1.6 µM | GI50 (HCT-15): 2.2 µM | GI50 (K562): 10.2 µM | GI50 (KM12): 3 µM | GI50 (OVCAR-8): 27.8 µM | GI50 (SNB-75): 21 µM | GI50 (NCI-H23): 12.2 µM | GI50 (COLO 205): 12.6 µM | GI50 (UACC-62): 11.5 µM | GI50 (MDA-MB-231): 9 µM | GI50 (NCI/ADR-RES): 22.2 µM | GI50 (EKVX): 2.6 µM | GI50 (HOP-62): 20.6 µM | GI50 [1]: 5.5 µM | GI50 (TK-10): 3.5 µM | GI50 (T47D): 6 µM | GI50 (UO-31): 13.5 µM | GI50 (SK-MEL-2): 15.2 µM | GI50 (SF-295): 18.6 µM | GI50 (SNB-19): 41.7 µM | GI50 (CAKI-1): 2.8 µM | GI50 (SW-620): 3.9 µM | GI50 (SK-MEL-5): 5.3 µM | GI50 (IGROV-1): 10.4 µM | GI50 (SK-OV-3): 31.3 µM | GI50 (Malme-3M): 5.6 µM | GI50 (BT-549): 3.5 µM | GI50 (M14): 10.7 µM | GI50 (OVCAR-4): 17.4 µM | GI50 (UACC-257): 17.2 µM | GI50 (786-0): 11.2 µM | GI50 (HCT-116): 7.4 µM | IC50 (MT4): 7 µM

O=CN1CCN(C(=O)/C=C/c2ccccc2)C1=S
IC50 (MT4): > 100 µM
